# S100A4 inh HTS: inhibitors of S100A4-myosin IIA peptide binding, primary screen, biochemical, fluorescence polarization, TAMRA-MyoIIA peptide; inhibition, % at 10.7 µM; Protein S100-A4 (Homo sapiens), P26447; 360,000 tested, 0.14% active;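 active means mean inhibition of at least 70% across replicates, with every replicate also reaching that level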
#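 Test system: S100A4 monomer protein; Medium: HEPES pH 7.2 with CaCl2, KCl, NaCl, DTT, Triton; Probe or stimulus: TAMRA-labelled myosin IIA heavy-chain peptide probe, 5 nM; Doses: one dose per compound; Times: polarization read 5 min after assay mix addition, stable 5–60 min; Benchmarks: neutral control DMSO, positive control TFP.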
# AF4-AF9 inh: inhibitors of AF4 peptide binding to AF9, primary screen, biochemical, AlphaScreen, biotin-AF4 peptide, FLAG-AF9, single point | Protein AF-9 (Homo sapiens), P42568 | 350,000 tested, 0.47% active | inhibition, % at 10 µM | AID 651704, 2012;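 active means every replicate reaching a set inhibition limit, whatever the replicate mean, cut at about 25% in these data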;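 further: 0% = plate neutral control median and 100% = total signal loss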
# Target sequence (P42568 whole entry, looked up): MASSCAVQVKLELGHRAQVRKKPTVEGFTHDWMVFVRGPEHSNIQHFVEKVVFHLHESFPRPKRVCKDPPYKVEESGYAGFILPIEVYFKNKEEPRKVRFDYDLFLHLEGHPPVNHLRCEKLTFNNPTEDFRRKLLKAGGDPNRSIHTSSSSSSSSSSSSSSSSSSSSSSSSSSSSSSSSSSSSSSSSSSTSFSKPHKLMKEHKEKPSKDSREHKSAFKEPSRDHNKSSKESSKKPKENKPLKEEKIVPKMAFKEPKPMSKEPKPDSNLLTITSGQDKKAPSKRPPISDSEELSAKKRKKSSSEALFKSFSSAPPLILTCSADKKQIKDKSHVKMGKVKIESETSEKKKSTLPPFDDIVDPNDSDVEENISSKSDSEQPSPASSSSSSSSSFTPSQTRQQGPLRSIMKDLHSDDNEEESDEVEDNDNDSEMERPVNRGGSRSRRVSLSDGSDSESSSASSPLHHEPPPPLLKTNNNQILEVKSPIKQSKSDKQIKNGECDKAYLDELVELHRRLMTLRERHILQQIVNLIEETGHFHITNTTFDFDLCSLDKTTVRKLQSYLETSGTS
# miR-122 sensor: miR-122 Renilla sensor signal increase in Huh7, primary screen, miR-122 inhibitor project, cell-based, single point, plate reader; Huh7 miR-122 Renilla luciferase sensor, 48 h; neutral wells = 0, positive control = 100; activation (reporter increase), % at 12.5 µM; 340,000 tested, 0.3% active;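 active means mean replicate activation score at least 90 and every replicate individually at or above 90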;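 further: higher luciferase means less miR-122 activity so hits act as miR-122 inhibitors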
# Rtt109 HAT inh: inhibitors of C. albicans Rtt109/Vps75 HAT, primary screen, biochemical, ThioGlo CoA-SH fluorescence, plate reader; Histone acetyltransferase RTT109 (Candida albicans (strain SC5314 / ATCC MYA-2876)), …; purified Rtt109/Vps75, 4 h; inhibition, % at 34.9 µM; 330,000 tested, 0.16% active;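 active means inhibition of at least 50% in every replicate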
# ERAP1 HTS inh: human ERAP1 aminopeptidase inhibitors, primary screen, biochemical, single point, plate reader; Endoplasmic reticulum aminopeptidase 1 (Homo sapiens), Q9NZ08; recombinant ERAP1, Leu-AMC fluorescence, 60 min; inhibition, % at 10.7 µM; 340,000 tested, 0.15% active;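 active means mean replicate inhibition of at least 30%, or all replicates individually reaching that 30% level; inactive means mean below 30% and not every replicate reaching it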;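 further: 0% = neutral control wells and 100% = L-leucinethiol positive control wells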
# * hit, by the source's call; ? = inconclusive; . = no result shown; + = active, no number; ! = a repeat was not active; [ ] = remark or other dose. A selection: hits, their analogues and other compounds. The true share with any hit is near 0.86%.
SMILES,S100A4 inh HTS,AF4-AF9 inh,miR-122 sensor,Rtt109 HAT inh,ERAP1 HTS inh
C[C@@H]1CN([C@@H](C)CO)C(=O)c2cc(NC(=O)NC3CCCCC3)ccc2O[C@H]1CN(C)Cc1ccc2c(c1)OCO2,-4,-1,-8[16.7 µM],.,3
C[C@@H]1CN([C@H](C)CO)C(=O)c2cc(N(C)C)ccc2O[C@@H]1CN(C)Cc1ccc(-c2ccccc2)cc1,-2,47*,0[16.7 µM],.,-1
O=C(NC1CCCC1)N1CC(=O)N2[C@H](C1)[C@H](c1ccc(-c3cccc(F)c3)cc1)[C@@H]2CO,-3,0,.,.,.
Cc1noc(C)c1S(=O)(=O)N(C)C[C@@H]1Oc2ccc(NC(=O)C3CC3)cc2CC(=O)N([C@@H](C)CO)C[C@H]1C,142*,-1,21[16.7 µM],.,3
O=C1C(Oc2ccccc2)C(c2cccs2)N1Cc1ccc2c(c1)OCO2 (stereo unspecified),.,.,71,2,.
COc1ccc2c3c(n(C)c2c1)[C@H](CO)N(C(=O)Nc1ccc(F)cc1)CC31CCN(C)CC1,-11,1,.,.,-6
C[C@H](CO)N1C[C@H](C)[C@H](CN(C)S(C)(=O)=O)Oc2ccc(NC(=O)Nc3ccc4c(c3)OCO4)cc2C1=O,-4,2,3[16.7 µM],.,4
Cc1ccccc1OCC(=O)NNC(=O)Nc1ccc(Cl)cc1,.,.,144*,9,.
C[C@H]1CN([C@@H](C)CO)C(=O)c2cccc(NC(=O)CCCCCC(=O)Nc3ccccc3N)c2O[C@@H]1CN(C)Cc1ccc2c(c1)OCO2,4,-2,32[16.7 µM],.,-1
Cc1cc(/C=C\c2ccccc2)nc2ccccc12,-1,26*,.,-1,2
C[C@@H]1CN([C@H](C)CO)C(=O)c2cccc(NC(=O)CCCCCC(=O)Nc3ccccc3N)c2O[C@H]1CN(C)Cc1ccc(-c2ccccc2)cc1,-5,0,0[16.7 µM],.,0
CCCN1CCCCC(NC(=O)c2c(F)cccc2F)C1=O (stereo unspecified),107*,.,.,.,-5
O=C(Nc1ccc(S(=O)(=O)N2CCCCC2)cc1)C1CC(=O)N(Cc2ccccc2)C1 (stereo unspecified),+,-38,-3,6,-1
COc1ccc(OC)c(CN2CCN(C(=O)c3cc(S(=O)(=O)Nc4ccccc4OC)ccc3C)CC2)c1,0,4,.,-6,2
Cc1ccc(NS(=O)(=O)c2cc(-c3cc(C)no3)ccc2C(C)C)nc1,0,0,99*,-4,0
Cc1ccc(S(=O)(=O)N(C)C[C@@H]2Oc3ccc(NC(=O)Nc4c(C)noc4C)cc3CC(=O)N([C@@H](C)CO)C[C@@H]2C)cc1,0,2,15[16.7 µM],.,0
C[C@H](CO)N1C[C@H](C)[C@@H](CN(C)Cc2ccccc2)Oc2c(NC(=O)C3CC3)cccc2C1=O,19,2,91*!,3,1
O=C(C[C@H]1CC[C@@H]2[C@H](COC[C@@H](O)CN2C(=O)Cc2ccccc2)O1)NC1CCCC1,90*,1,23[16.7 µM],.,0
COc1ccc(NC(=O)c2ccc(NC(=O)c3ccncc3)cc2)cc1,-10,31*,-9,-2,-2
O=C(c1cccnc1)N1CCCCN2[C@@H](CO)[C@H](c3ccc(C#Cc4ccccn4)cc3)[C@@H]2C1,-2,-6,-5[16.7 µM],.,1
COc1cc(C2NC(=O)C(C#N)=C(S)N2c2ccccc2)ccc1OC(C)C (stereo unspecified),.,.,-6,122*,.
CCS(=O)(=O)N1CCC2(CC1)CN(S(=O)(=O)c1ccccc1)[C@H](CO)c1c2c2ccc(OC)cc2n1C,8,-1,.,.,0
COc1ccc(NC(=S)N(CCCN2CCCC2)Cc2cccn2Cc2ccc(Cl)cc2)cc1Cl,-5,33*,-5,?,2
Cc1ccc(-c2cnc3c(c2)C(=O)N([C@H](C)CO)C[C@@H](C)[C@H](CN(C)C(=O)c2cccc(F)c2)O3)cc1,-2,0,5[16.7 µM],.,-1
Cc1cc(C(=O)N2CCCC(CNS(=O)(=O)c3cccs3)C2)nn1C (stereo unspecified),-1,-1,.,2,1
C[C@@H]1CN([C@@H](C)CO)S(=O)(=O)c2ccc(C#CC3CC3)cc2O[C@H]1CN(C)C(=O)c1cnccn1,6,-1,-15[16.7 µM],.,1
CC(C)C#Cc1ccc([C@H]2[C@@H](CO)N(C(=O)c3cccc(F)c3)[C@H]2C#N)cc1,109*,-2,.,.,1
CCCNC(=O)N(C)C[C@@H]1Oc2ncc(C#CC3CC3)cc2C(=O)N([C@@H](C)CO)C[C@@H]1C,1,-5,1[16.7 µM],.,0
